Assay results published in ChEMBL document CHEMBL1154352, “Toll-like receptor 7 selective synthetic oligoribonucleotide agonists: synthesis and structure-activity relationship studies” (J Med Chem, 2009).
Calls of active or inactive are those of the source. The calls are words filed in the database; no cut-off is given here.

Columns and labels:
Homo sapiens = species: Homo sapiens; experiment: Ratio of human TLR7 activity to human TLR8 activity
How it was run: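 TLR7/TLR8 ratio computed from fold NF-κB (SEAP reporter) activation in HEK293 cells stably expressing human TLR7 versus TLR8, compounds at 50 μg/mL, 18 h exposure; representative of three independent experiments.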

[1] = biological target: Toll-like receptor 3 (Homo sapiens) (UniProt O15455); experiment: Activation of human TLR3 expressed in HEK293 assessed as induction of NF-kappaB activity reporter gene assay; format: cell-based
Splenocyte [2] = experiment: Immunomodulatory activity in C57BL/6 mouse splenocytes bearing TLR7 receptor assessed as IL6 release at 100 ug/ml after 24 hrs by ELISA; format: functional, cell-based
How it was run: (§1)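 C57BL/6 splenocytes in RPMI 1640 with 10% FBS, penicillin/streptomycin, 2 mM L-glutamine, plated at 5 × 10^6 cells/mL; compounds in PBS added, 37 °C for 24 h. Supernatant IL-12 and IL-6 by ELISA; representative of three independent experiments.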

[3] = Metabolic stability in human serum assessed as full length product remaining after 10 mins by HPLC; format: ADME, cell-free; details: read-out: Stability
How it was run: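 About 0.5 A260 units compound in 1% human serum in PBS, 37 °C; aliquot taken at 10 min, analysed by anion-exchange HPLC for percent intact full-length product.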

PBMC [4] = experiment: Immunomodulatory activity in human PBMC assessed as induction of IL12 at 100 ug/ml after 24 hrs; format: functional, cell-based
How it was run: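 Human PBMCs plated at 5 × 10^6 cells/mL; compounds dissolved in PBS added at various concentrations, 37 °C for 24 h. Supernatant cytokines/chemokines quantified with human Luminex multiplex kit.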

[5] = biological target: T1, Toll-like receptor 8 (Homo sapiens) (UniProt Q9NR97); experiment: Activation of human TLR8 expressed in HEK293XL assessed as fold induction of NF-kappaB activity at 50 ug/ml after 18 hrs by reporter gene assay relative to control
T1 sequence (whole entry): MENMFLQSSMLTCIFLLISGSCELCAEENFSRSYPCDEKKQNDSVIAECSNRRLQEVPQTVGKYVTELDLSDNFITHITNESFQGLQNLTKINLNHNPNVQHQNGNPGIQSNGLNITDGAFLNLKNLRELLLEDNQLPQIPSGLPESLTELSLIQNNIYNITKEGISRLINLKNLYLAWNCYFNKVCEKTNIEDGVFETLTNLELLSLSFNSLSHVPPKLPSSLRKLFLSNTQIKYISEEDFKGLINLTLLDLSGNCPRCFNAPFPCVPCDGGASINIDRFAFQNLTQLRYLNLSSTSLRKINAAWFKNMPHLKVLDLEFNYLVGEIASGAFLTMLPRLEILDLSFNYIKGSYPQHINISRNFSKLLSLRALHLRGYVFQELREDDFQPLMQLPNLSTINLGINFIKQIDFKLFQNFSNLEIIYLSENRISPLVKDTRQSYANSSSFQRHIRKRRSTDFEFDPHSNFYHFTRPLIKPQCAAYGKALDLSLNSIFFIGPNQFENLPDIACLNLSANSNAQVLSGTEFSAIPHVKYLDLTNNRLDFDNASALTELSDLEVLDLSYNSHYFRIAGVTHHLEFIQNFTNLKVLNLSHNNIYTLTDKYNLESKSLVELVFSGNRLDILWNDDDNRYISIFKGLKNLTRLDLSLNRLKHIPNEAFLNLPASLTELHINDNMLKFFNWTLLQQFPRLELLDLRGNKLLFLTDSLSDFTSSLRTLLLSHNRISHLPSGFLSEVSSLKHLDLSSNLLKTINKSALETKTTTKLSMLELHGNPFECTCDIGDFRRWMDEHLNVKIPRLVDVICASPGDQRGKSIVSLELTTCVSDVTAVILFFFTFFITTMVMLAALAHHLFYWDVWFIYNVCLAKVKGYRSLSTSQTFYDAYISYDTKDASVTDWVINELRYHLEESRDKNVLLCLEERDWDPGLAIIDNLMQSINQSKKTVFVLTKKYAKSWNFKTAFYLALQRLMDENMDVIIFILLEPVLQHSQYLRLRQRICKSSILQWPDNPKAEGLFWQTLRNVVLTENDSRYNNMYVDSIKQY
How it was run: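 HEK293 cells stably expressing human TLR7 or TLR8, transiently transfected with SEAP reporter plasmid; medium replaced, SIMRA compounds added, 18 h incubation. Supernatant SEAP measured by QuantiBlue; expressed as fold increase in NF-κB activity over PBS control. Tabulated data at 50 μg/mL, representative of three independent experiments.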

PBMC [6] = experiment: Immunomodulatory activity in human PBMC assessed as induction of IFN-alpha at 100 ug/ml after 24 hrs
Splenocyte [7] = experiment: Immunomodulatory activity in C57BL/6 mouse splenocytes bearing TLR7 receptor assessed as IL12 release at 100 ug/ml after 24 hrs by ELISA; format: functional, cell-based; how it was run: as §1

Sequence of Toll-like receptor 3 (Homo sapiens) (O15455 whole entry): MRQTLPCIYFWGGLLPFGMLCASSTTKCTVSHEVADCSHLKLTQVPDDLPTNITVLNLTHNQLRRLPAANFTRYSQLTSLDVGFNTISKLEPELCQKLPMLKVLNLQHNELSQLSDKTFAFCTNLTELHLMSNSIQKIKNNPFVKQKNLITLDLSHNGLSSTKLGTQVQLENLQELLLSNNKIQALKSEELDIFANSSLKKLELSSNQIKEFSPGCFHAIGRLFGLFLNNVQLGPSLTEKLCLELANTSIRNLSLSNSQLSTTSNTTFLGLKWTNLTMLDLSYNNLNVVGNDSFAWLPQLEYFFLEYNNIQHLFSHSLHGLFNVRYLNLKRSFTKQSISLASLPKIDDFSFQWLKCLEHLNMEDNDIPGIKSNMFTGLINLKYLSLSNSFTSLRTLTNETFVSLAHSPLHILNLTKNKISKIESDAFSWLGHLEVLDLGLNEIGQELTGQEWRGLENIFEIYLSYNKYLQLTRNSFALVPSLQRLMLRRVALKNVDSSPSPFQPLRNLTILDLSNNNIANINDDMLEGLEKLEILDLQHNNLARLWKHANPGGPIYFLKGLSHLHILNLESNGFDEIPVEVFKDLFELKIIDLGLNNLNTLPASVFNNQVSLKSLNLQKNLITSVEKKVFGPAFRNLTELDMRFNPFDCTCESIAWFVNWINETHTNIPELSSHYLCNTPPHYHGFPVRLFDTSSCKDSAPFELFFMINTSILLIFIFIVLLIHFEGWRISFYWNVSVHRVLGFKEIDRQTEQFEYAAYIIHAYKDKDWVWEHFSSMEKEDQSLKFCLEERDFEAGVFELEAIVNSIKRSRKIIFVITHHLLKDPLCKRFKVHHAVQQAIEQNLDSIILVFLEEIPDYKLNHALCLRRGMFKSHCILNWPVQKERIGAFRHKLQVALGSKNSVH

Compound: Nc1ccn([C@@H]2O[C@H](COP(=O)(S)O[C@H]3[C@@H](O)[C@H](n4cnc5c(N)ncnc54)O[C@@H]3COP(=O)(S)O[C@H]3[C@@H](O)[C@H](n4cnc5c(N)ncnc54)O[C@@H]3CO)[C@@H](OP(=O)(S)OC[C@H]3O[C@@H](n4ccc(=O)[nH]c4=O)[C@H](O)[C@@H]3OP(=O)(S)OC[C@H]3O[C@@H](n4ccc5c(=O)[nH]c(N)nc54)[C@H](O)[C@@H]3OP(=O)(S)OC[C@H]3O[C@@H](n4cnc5c(N)ncnc54)[C@H](O)[C@@H]3OP(=O)(S)OC[C@H]3O[C@@H](n4cnc5c(N)ncnc54)[C@H](O)[C@@H]3OP(=O)(S)OC[C@H]3O[C@@H](n4ccc5c(=O)[nH]c(N)nc54)[C@H](O)[C@@H]3OP(=O)(S)OC[C@H]3O[C@@H](n4ccc(N)nc4=O)[C@H](O)[C@@H]3OP(=O)(S)OC[C@H]3O[C@@H](n4ccc(=O)[nH]c4=O)[C@H](O)[C@@H]3OP(=O)(S)OC[C@H]3O[C@@H](n4ccc5c(=O)[nH]c(N)nc54)[C@H](O)[C@@H]3OP(=O)(S)OCC(O)COP(=O)(S)O[C@H]3[C@@H](O)[C@H](n4ccc5c(=O)[nH]c(N)nc54)O[C@@H]3COP(=O)(S)O[C@H]3[C@@H](O)[C@H](n4ccc(=O)[nH]c4=O)O[C@@H]3COP(=O)(S)O[C@H]3[C@@H](O)[C@H](n4ccc(N)nc4=O)O[C@@H]3COP(=O)(S)O[C@H]3[C@@H](O)[C@H](n4ccc5c(=O)[nH]c(N)nc54)O[C@@H]3COP(=O)(S)O[C@H]3[C@@H](O)[C@H](n4cnc5c(N)ncnc54)O[C@@H]3COP(=O)(S)O[C@H]3[C@@H](O)[C@H](n4cnc5c(N)ncnc54)O[C@@H]3COP(=O)(S)O[C@H]3[C@@H](O)[C@H](n4ccc5c(=O)[nH]c(N)nc54)O[C@@H]3COP(=O)(S)O[C@H]3[C@@H](O)[C@H](n4ccc(=O)[nH]c4=O)O[C@@H]3COP(=O)(S)O[C@H]3[C@@H](O)[C@H](n4ccc(N)nc4=O)O[C@@H]3COP(=O)(S)O[C@H]3[C@@H](O)[C@H](n4cnc5c(N)ncnc54)O[C@@H]3COP(=O)(S)O[C@H]3[C@@H](O)[C@H](n4cnc5c(N)ncnc54)O[C@@H]3CO)[C@H]2O)c(=O)n1 (stereo partly drawn)
- Ratio (Homo sapiens): 30.7
- Activity [1]: inactive
- Activity (Splenocyte [2]): Active
- remaining at 10 min [3]: 76%
- Activity (PBMC [4]): 240 pg/mL
- fold change (FC) [5]: 0.6
- IFN-alpha (PBMC [6]): 28.7 pg/mL
- Activity (Splenocyte [7]): Active
